Series [1] is described as follows: Distribution coefficient, log D of the compound. The note with it: octanol/water. In kind it is physicochemical. Put shortly:
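Calculated logD at pH 7.4 (PrologD).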

Series [2] can be described thus: Aqueous solubility of the compound. In kind it is physicochemical. The note with it: buffer. Put shortly:
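Aqueous suspension left overnight, centrifuged at 10,000 rpm for 5 min; supernatant diluted and quantified by HPLC.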

Series [3] deals with Voltage-gated L-type calcium channel (Rattus norvegicus, UniProt P22002+Q02485+P27732). Briefly: Inhibition of voltage-dependent L-type calcium channel in rat thoracic aorta ring assessed as effect on high K+ induced contraction by Magnus method. In kind it is tissue-based.
Series [4] can be described thus: Inhibition of voltage-dependent N-type calcium channel in human IMR32 cells assessed as effect on calcium influx. In kind it is cell-based. The note with it: IMR-32.
The species entered for a further series is Rattus norvegicus. Briefly: Inhibition of voltage-dependent N-type calcium channel in rat superior cervical ganglion neurons assessed as effect on Ba2+ current at holding potential of -60 mV at 10 uM by electrophysiology. In kind it is tissue-based.

Converted amounts (≈) assume the structure as drawn.

Broadly, the logD is the decadic logarithm of the distribution of all forms, ionised or not, between an organic phase and buffer at a given pH. A higher logD goes with higher lipophilicity. A word on the solubility: it is how much of the substance goes into solution per volume. The low end stands for little dissolved substance, the high end for much dissolved substance. One may read the IC50 as the concentration at which inhibition is half-maximal. Usually inhibition stands for how much of the control response was suppressed.

In the case of `COc1ccccc1/C=C/COC(=O)C1=C(C(OC)OC)NC(C)=C(C(=O)O)C1c1cccc(Cl)c1` (stereo unspecified), in series [1], the logD came to 1.2. In addition, the solubility in series [2] was 10.2 mg/mL (≈ 19.8 mM). The IC50 in series [3] came to 5900 nM; in series [4], 2500 nM.
With `COc1cccc(/C=C/COC(=O)C2=C(C(OC)OC)NC(C)=C(C(=O)O)C2c2cccc(Cl)c2)c1` (stereo unspecified), the IC50 was determined as 4400 nM in series [3] and 3000 nM in series [4].
The matching figures for `COC(OC)C1=C(C(=O)OC/C=C/c2ccc(Cl)cc2)C(c2cccc(Cl)c2)C(C(=O)O)=C(C)N1` (stereo unspecified): 1400 nM and 1700 nM.
As for `COc1ccc(/C=C/COC(=O)C2=C(C(OC)OC)NC(C)=C(C(=O)O)C2c2cccc(Cl)c2)cc1` (stereo unspecified), the IC50 amounted to 540 nM in series [3] and 2100 nM in series [4].
In the case of `CC1=C(C(=O)O)C(c2cccc(Cl)c2)C(C(=O)OC/C=C/c2ccccc2)=C(C#N)N1` (stereo unspecified), the IC50 came out at 2000 nM in series [3] and 5800 nM in series [4].
Turning to `CN[C@@H](CC(C)C)C(=O)NCCCC(c1ccc(F)cc1)c1ccc(F)cc1`, in the series filed under Rattus norvegicus, the inhibition stood at 83%.
With `COC(OC)C1=C(C(=O)OC/C=C/c2cccc(Cl)c2)C(c2cccc(Cl)c2)C(C(=O)O)=C(C)N1` (stereo unspecified), the IC50 was 1000 nM in series [3] and 1400 nM in series [4].
`COC(OC)C1=C(C(=O)OC/C=C/c2ccccc2)C(c2cccc(Cl)c2)C(C(=O)O)=C(C)N1` (stereo unspecified) had a logD in series [1] of 1.29. Moreover, in series [2], the solubility was more than 15 mg/mL. In addition, the inhibition in the series listed under Rattus norvegicus was found to be 85%. The half-inhibitory concentration (IC50) in series [3] stood at 8100 nM; in series [4], 3000 nM.
`COC(OC)C1=C(C(=O)OC/C=C/c2ccc(C(F)(F)F)cc2)C(c2cccc(Cl)c2)C(C(=O)O)=C(C)N1` (stereo unspecified): the IC50 came to 3200 nM in series [3] and 2000 nM in series [4].
The matching figures for `COC(OC)C1=C(C(=O)OC/C=C/c2ccccc2Cl)C(c2cccc(Cl)c2)C(C(=O)O)=C(C)N1` (stereo unspecified): 700 nM and 1800 nM.
Consider `CC1=NC(C)=C(C(=O)O)C(c2cccc(Cl)c2)/C1=C(\O)OC/C=C/c1ccccc1` (stereo unspecified), for which, in series [4], the IC50 was 1000 nM.
In series [1], `CC1=C(C(=O)O)C(c2cccc(Cl)c2)C(C(=O)OCCC(c2ccccc2)c2ccccc2)=C(C(F)(F)F)N1` (stereo unspecified) gave a logD of 3.51. The solubility in series [2] came out at 3.5 mg/mL (≈ 6.3 mM). Also, the IC50 in series [4] turned out to be 1700 nM.
Regarding `COCCOC(=O)C1=C(C)NC(C)=C(C(=O)OC/C=C/c2ccccc2)C1c1cccc([N+](=O)[O-])c1` (stereo unspecified) [CILNIDIPINE], in series [4], the IC50 came to 1600 nM.
As to `COC(OC)C1=C(C(=O)OC/C=C/c2ccc(F)cc2)C(c2cccc(Cl)c2)C(C(=O)O)=C(C)N1` (stereo unspecified), the values for the IC50 in series [3] and in series [4] were 2000 nM and 1800 nM, respectively.
The corresponding values for `CCC1=C(C(=O)OC/C=C/c2ccccc2)C(c2cccc(Cl)c2)C(C(=O)O)=C(C)N1` (stereo unspecified) are 7 nM and 810 nM.
The corresponding values for `COC(OC)C1=C(C(=O)O)C(c2cccc(Cl)c2)C(C(=O)OC/C=C/c2ccccc2)=C(C)N1` (stereo unspecified) are 1300 nM and 3900 nM.
On to `CC1=C(C(=O)O)C(c2cccc([N+](=O)[O-])c2)C(C(=O)OC/C=C/c2ccccc2)=C(C)N1` (stereo unspecified), for which, in series [4], the IC50 was found to be 3500 nM.

(Values after ChEMBL document CHEMBL1157350, “The structure-activity relationship study on 2-, 5-, and 6-position of the water soluble 1,4-dihydropyridine derivatives blocking N-type calcium channels” (Bioorg Med Chem Lett, 2008).)
